21 molecules from ChEMBL document CHEMBL4725223, “Structure-activity relationship studies on the inhibition of the bacterial translation of novel Odilorhabdins analogues” (Bioorg Med Chem, 2020) can be followed below.

pIC50: −log10 of the molar value. In brackets after ≈: the same amount, converted by molar mass. Starred links: 1 amine or outer side, 2 acyl side, 3 side chain; linkers in the order of their positions; H or OH if unused. Non-standard residues stand in square brackets, D forms with d. Residues, ends and D or L forms follow the SMILES beside them. Dab(3S-OH) = NC[C@H](O)[C@H](N)C(=O)O; X1 = O=C([C@@H](CCCO)N[*:1])[*:2]; ΔZArg = N=C(N)NCC/C=C(\N)C(=O)O

One experiment concerns the target Bacterial 70S ribosome. In words: Inhibition of ribosome-mediated translation in Cell-free Escherichia coli protein synthesis system using pCmGFP as plasmid incubated at 30 degreeC measured every 20 mins by invitro coupled transcription-translation system based fluorescence analysis. The class given is subcellular. A digest of the protocol: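 E. coli cell-free coupled transcription-translation; template was gfp amplified from pCmGFP and cloned into pEXP5-CT, 1 µg plasmid DNA added to start each reaction. Feed buffer added at 30 min. Run at 30 °C, fluorescence (ex 475/em 520 nm) read every 20 min. IC50 taken from the signal 1 h after feed buffer addition.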

For experiment [1], the system named is Klebsiella pneumoniae. In words: Antibacterial activity against Klebsiella pneumoniae by CLSI based broth microdilution method. It counts as functional. The essentials: (§1)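 MIC read by CLSI broth microdilution (M07-A10) from direct colony suspension inocula. Reference strains came from ATCC: wild-type E. coli ATCC 25922 and K. pneumoniae ATCC 13883. An efflux-defective ΔtolC E. coli isogenic to ATCC 25922 was also used.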

For experiment [2], the system named is Escherichia coli. Nature of the experiment: Antibacterial activity against wild type Escherichia coli ATCC 25922 by CLSI based broth microdilution method. The class given is functional. A digest of the protocol:
as §1
(In general: Dilution methods test growth across graded concentrations, often in twofold steps.)

Experiment [3] deals with Escherichia coli. Nature of the experiment: Antibacterial activity against Escherichia coli by CLSI based broth microdilution method. The class given is functional. The essentials:
as §1

The test system of experiment [4] is Klebsiella pneumoniae. In words: Antibacterial activity against wild type Klebsiella pneumoniae ATCC 13883 by CLSI based broth microdilution method. It counts as functional. The essentials: as §1
Experiment [5] deals with Escherichia coli. In words: Antibacterial activity against efflux-defective (deltatolC) Escherichia coli ATCC 25922 by broth microdilution method. The class given is functional. A digest of the protocol: as §1

Turning to `C[C@H](NC(=O)[C@@H](NC(=O)[C@@H](N)CCCCN)[C@@H](O)CN)C(=O)NCC(=O)N[C@H](CCN)C(=O)N1CCC[C@H]1C(=O)N[C@@H](Cc1c[nH]cn1)C(=O)N[C@@H](CCCCN)C(=O)N/C(=C\CCNC(=N)N)C(=O)O`, the pIC50 (commonly the negative decadic logarithm of the IC50, by convention in mol/L) against Bacterial 70S ribosome is 4.44. The molecule `C[C@H](NC(=O)[C@@H](NC(=O)[C@@H](N)CCCCN)[C@@H](O)CN)C(=O)NCC(=O)N[C@H](CCCN)C(=O)N1CCC[C@H]1C(=O)N[C@@H](Cc1cnc[nH]1)C(=O)N[C@@H](CCCCN)C(=O)N/C(=C\CCNC(=N)N)C(=O)O` gave a pIC50 against Bacterial 70S ribosome of 6.30. Further, the MIC90 – broadly, the lowest concentration that inhibits either 90% of growth or 90% of the strains tested, depending on the study – against Klebsiella pneumoniae [1] turned out to be 8 µg/mL (≈ 7.83 µM); against Escherichia coli [3] it was 32 µg/mL (≈ 31.3 µM). The minimum inhibitory concentration (MIC) (commonly the least concentration at which growth counts as inhibited) in the experiment on Escherichia coli [2] was 8 µg/mL (≈ 7.83 µM); against Klebsiella pneumoniae [4], 4 µg/mL (≈ 3.92 µM); in the experiment with Escherichia coli [5], 8 µg/mL (≈ 7.83 µM). As for `C[C@H](NC(=O)[C@@H](NC(=O)[C@@H](N)CCCCN)[C@H](O)CN)C(=O)NCC(=O)N[C@H](CCCN)C(=O)N1CCC[C@H]1C(=O)N[C@@H](Cc1c[nH]cn1)C(=O)N[C@@H](CCCCN)C(=O)N/C(=C\CCNC(=N)N)C(=O)O`, the negative-log IC50 (pIC50) on Bacterial 70S ribosome is < 4.40. Same read-out and setting: to `CNCCC[C@@H](NC(=O)CNC(=O)[C@H](C)NC(=O)[C@@H](NC(=O)[C@@H](N)CCCCN)[C@@H](O)CN)C(=O)N1CCC[C@H]1C(=O)N[C@@H](Cc1c[nH]cn1)C(=O)N[C@@H](CCCCN)C(=O)N/C(=C\CCNC(=N)N)C(=O)O` belongs < 4.40. For the molecule `C[C@H](NC(=O)[C@@H](NC(=O)[C@@H](N)CCCCN)[C@@H](O)CN)C(=O)NCC(=O)N[C@H](CCCO)C(=O)N1CCC[C@H]1C(=O)N[C@@H](Cc1c[nH]cn1)C(=O)N[C@@H](CCCCN)C(=O)N/C(=C\CCNC(=N)N)C(=O)O` (H-K[Dab(3S-OH)]AG[X1]PHK[ΔZArg]-OH), the pIC50 at Bacterial 70S ribosome is 5.89. In addition, the MIC in the experiment on Escherichia coli [2], in the experiment with Klebsiella pneumoniae [4] and with Escherichia coli [5] was > 64 µg/mL throughout.

On Bacterial 70S ribosome, `C[C@H](NC(=O)[C@@H](NC(=O)[C@@H](N)CCCCN)[C@@H](C)CN)C(=O)NCC(=O)N[C@H](CCCN)C(=O)N1CCC[C@H]1C(=O)N[C@@H](Cc1c[nH]cn1)C(=O)N[C@@H](CCCCN)C(=O)N/C(=C\CCNC(=N)N)C(=O)O` showed a pIC50 of 4.57. Same read-out and setting: to `C[C@H](NC(=O)[C@@H](NC(=O)[C@@H](N)CCCCN)[C@H](C)O)C(=O)NCC(=O)N[C@H](CCCN)C(=O)N1CCC[C@H]1C(=O)N[C@@H](Cc1c[nH]cn1)C(=O)N[C@@H](CCCCN)C(=O)N/C(=C\CCNC(=N)N)C(=O)O` belongs < 4.40. Same read-out and setting: to `C[C@H](NC(=O)[C@@H](NC(=O)[C@@H](N)CCCCN)[C@@H](O)C(C)(C)N)C(=O)NCC(=O)N[C@H](CCCN)C(=O)N1CCC[C@H]1C(=O)N[C@@H](Cc1c[nH]cn1)C(=O)N[C@@H](CCCCN)C(=O)N/C(=C\CCNC(=N)N)C(=O)O` belongs < 4.40. Take `CNC[C@H](O)[C@H](NC(=O)[C@@H](N)CCCCN)C(=O)N[C@@H](C)C(=O)NCC(=O)N[C@H](CCCN)C(=O)N1CCC[C@H]1C(=O)N[C@@H](Cc1c[nH]cn1)C(=O)N[C@@H](CCCCN)C(=O)N/C(=C\CCNC(=N)N)C(=O)O`: the pIC50 against Bacterial 70S ribosome was 5.49. Further, the results for the MIC against Escherichia coli [2], against Klebsiella pneumoniae [4] and in the experiment with Escherichia coli [5] were 64 µg/mL (≈ 61.8 µM), 32 µg/mL (≈ 30.9 µM) and 64 µg/mL (≈ 61.8 µM), respectively. For `CO[C@@H](CN)[C@H](NC(=O)[C@@H](N)CCCCN)C(=O)N[C@@H](C)C(=O)NCC(=O)N[C@H](CCCN)C(=O)N1CCC[C@H]1C(=O)N[C@@H](Cc1c[nH]cn1)C(=O)N[C@@H](CCCCN)C(=O)N/C(=C\CCNC(=N)N)C(=O)O`, the pIC50 at Bacterial 70S ribosome is < 4.40. The same measure, in the same setting: to `C[C@H](NC(=O)[C@H](CO)NC(=O)[C@@H](N)CCCCN)C(=O)NCC(=O)N[C@H](CCCN)C(=O)N1CCC[C@H]1C(=O)N[C@@H](Cc1c[nH]cn1)C(=O)N[C@@H](CCCCN)C(=O)N/C(=C\CCNC(=N)N)C(=O)O` belongs < 4.40; to `CC(=O)NCCC[C@@H](NC(=O)CNC(=O)[C@H](C)NC(=O)[C@@H](NC(=O)[C@@H](N)CCCCN)[C@@H](O)CN)C(=O)N1CCC[C@H]1C(=O)N[C@@H](Cc1c[nH]cn1)C(=O)N[C@@H](CCCCN)C(=O)N/C(=C\CCNC(=N)N)C(=O)O`, < 4.40. As for `C[C@H](NC(=O)[C@@H](NC(=O)[C@@H](N)CCCCN)[C@@H](O)CCN)C(=O)NCC(=O)N[C@H](CCCN)C(=O)N1CCC[C@H]1C(=O)N[C@@H](Cc1c[nH]cn1)C(=O)N[C@@H](CCCCN)C(=O)N/C(=C\CCNC(=N)N)C(=O)O`, the pIC50 on Bacterial 70S ribosome is 4.84. Consider `C[C@H](NC(=O)[C@@H](NC(=O)[C@@H](N)CCCCN)[C@@H](O)CN)C(=O)NCC(=O)N[C@H](CC[C@@H](C)N)C(=O)N1CCC[C@H]1C(=O)N[C@@H](Cc1c[nH]cn1)C(=O)N[C@@H](CCCCN)C(=O)N/C(=C\CCNC(=N)N)C(=O)O`, for which the pIC50 on Bacterial 70S ribosome is < 4.40. In the case of `C[C@H](NC(=O)[C@H](CCN)NC(=O)[C@@H](N)CCCCN)C(=O)NCC(=O)N[C@H](CCCN)C(=O)N1CCC[C@H]1C(=O)N[C@@H](Cc1c[nH]cn1)C(=O)N[C@@H](CCCCN)C(=O)N/C(=C\CCNC(=N)N)C(=O)O`, the pIC50 against Bacterial 70S ribosome was 4.77. The same measure, in the same setting: to `C[C@H](N)CC[C@@H](NC(=O)CNC(=O)[C@H](C)NC(=O)[C@@H](NC(=O)[C@@H](N)CCCCN)[C@@H](O)CN)C(=O)N1CCC[C@H]1C(=O)N[C@@H](Cc1c[nH]cn1)C(=O)N[C@@H](CCCCN)C(=O)N/C(=C\CCNC(=N)N)C(=O)O` belongs 4.75; to `C[C@H](NC(=O)[C@@H](NC(=O)[C@@H](N)CCCCN)[C@@H](O)[C@@H](C)N)C(=O)NCC(=O)N[C@H](CCCN)C(=O)N1CCC[C@H]1C(=O)N[C@@H](Cc1c[nH]cn1)C(=O)N[C@@H](CCCCN)C(=O)N/C(=C\CCNC(=N)N)C(=O)O`, 5.00; to `C[C@H](NC(=O)[C@@H](NC(=O)[C@@H](N)CCCCN)[C@@H](O)[C@H](C)N)C(=O)NCC(=O)N[C@H](CCCN)C(=O)N1CCC[C@H]1C(=O)N[C@@H](Cc1c[nH]cn1)C(=O)N[C@@H](CCCCN)C(=O)N/C(=C\CCNC(=N)N)C(=O)O`, < 4.40. Still for that read-out and setting: to `C[C@H](NC(=O)[C@@H](NC(=O)[C@@H](N)CCCCN)[C@@H](O)CN)C(=O)NCC(=O)N[C@](C)(CCCN)C(=O)N1CCC[C@H]1C(=O)N[C@@H](Cc1c[nH]cn1)C(=O)N[C@@H](CCCCN)C(=O)N/C(=C\CCNC(=N)N)C(=O)O` belongs 4.74; to `CCCC[C@@H](NC(=O)CNC(=O)[C@H](C)NC(=O)[C@@H](NC(=O)[C@@H](N)CCCCN)[C@@H](O)CN)C(=O)N1CCC[C@H]1C(=O)N[C@@H](Cc1c[nH]cn1)C(=O)N[C@@H](CCCCN)C(=O)N/C(=C\CCNC(=N)N)C(=O)O`, < 4.40; to `C[C@H](NC(=O)[C@@H](NC(=O)[C@@H](N)CCCCN)[C@@H](O)CN)C(=O)NCC(=O)N[C@H](CCCCN)C(=O)N1CCC[C@H]1C(=O)N[C@@H](Cc1c[nH]cn1)C(=O)N[C@@H](CCCCN)C(=O)N/C(=C\CCNC(=N)N)C(=O)O`, < 4.40.
